Experiment [1] relates to HepG2. The experiment in a line: Inhibition of protein tyrosine kinase in human HepG2 cells assessed as change in TRK level at cytotoxic IC50 level incubated for 24 hrs by ELISA method. The experiment is classed as cell-based. Also on record: scale not given: the % may be the effect or the level left. Summed up:
(§1)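 Cells kept in DMEM with 10% heat-inactivated fetal calf serum plus penicillin/streptomycin at 37 °C, 5% CO2. […] Cells homogenized in saline. TRK measured by double-antibody sandwich ELISA, OD 450 nm, read against a standard curve in triplicate. Percent inhibition relative to DMSO-treated control cells.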
In general terms: In an ELISA, binding on a coated surface is turned into a signal by an enzyme label.

Experiment [2] addresses T1, Prostaglandin G/H synthase 1 (Ovis aries, UniProt P05979).
T1 sequence (P05979 whole entry): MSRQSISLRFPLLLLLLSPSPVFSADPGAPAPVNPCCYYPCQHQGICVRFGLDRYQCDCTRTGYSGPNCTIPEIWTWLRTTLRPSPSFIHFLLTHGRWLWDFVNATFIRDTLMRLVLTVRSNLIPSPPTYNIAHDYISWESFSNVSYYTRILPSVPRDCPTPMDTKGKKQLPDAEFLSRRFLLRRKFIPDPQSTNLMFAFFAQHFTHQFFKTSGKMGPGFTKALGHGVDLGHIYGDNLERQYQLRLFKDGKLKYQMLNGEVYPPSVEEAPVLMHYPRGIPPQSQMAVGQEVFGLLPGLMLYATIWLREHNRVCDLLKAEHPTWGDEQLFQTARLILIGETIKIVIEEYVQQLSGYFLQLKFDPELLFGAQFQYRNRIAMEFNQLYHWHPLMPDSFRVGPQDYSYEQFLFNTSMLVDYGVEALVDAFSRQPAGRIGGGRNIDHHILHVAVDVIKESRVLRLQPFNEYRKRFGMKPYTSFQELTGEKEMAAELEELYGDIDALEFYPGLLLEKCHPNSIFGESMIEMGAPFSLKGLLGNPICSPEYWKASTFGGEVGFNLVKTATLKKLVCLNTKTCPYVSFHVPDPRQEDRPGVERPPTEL
The experiment can be described thus: Inhibition of ovine COX1 assessed as reduction in PGH2 production using arachidonic acid substrate by enzyme immunoassay. Summed up: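 Ovine COX-1 with heme in 0.1 M Tris-HCl pH 8.0 containing 5 mM EDTA and 2 mM phenol. Test compound given at […] final, from DMSO stock. Preincubated 5 min at 37 °C, then arachidonic acid added; stopped with 1 M HCl after 2 min. PGH2 reduced to PGF2a by stannous chloride, measured by competitive EIA at 410 nm. IC50 from concentration-inhibition curve, duplicate determinations.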

The subject of experiment [3] is HepG2. The experiment in a line: Cytotoxicity against human HepG2 cells after 48 hrs by sulforhodamine B assay. It is filed as functional, cell-based. The settings on record: HepG2, 48 h. Summed up:
(§2)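 Cells seeded at 10^4 per well, left 24 h to attach, then exposed to 0, 12.5, 25, 50 […] as printed, triplicate wells per dose, 48 h at 37 °C, 5% CO2. Fixed, stained with sulforhodamine B, excess dye removed with acetic acid, bound dye taken up in Tris EDTA and read on an ELISA reader. IC50 from survival curve of surviving fraction against concentration.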
In general terms: The SRB assay estimates cell density from bound dye.

Experiment [4] deals with MCF7. The experiment can be described thus: Cytotoxicity against human MCF7 cells after 48 hrs by sulforhodamine B assay. The experiment is classed as functional, cell-based. The conditions noted are these: MCF7, 48 h. In short, it runs like this: as §2
For experiment [5], the system named is MCF7. The experiment can be described thus: Inhibition of protein tyrosine kinase in human MCF7 cells assessed as change in TRK level at cytotoxic IC50 level incubated for 24 hrs by ELISA method. It is filed as cell-based. Also on record: scale not given: the % may be the effect or the level left. Summed up: as §1

pIC50: −log10 of the molar value. Some results are limits rather than exact numbers.

Data on 13 compounds can be found in ChEMBL document CHEMBL3352187, “Design, synthesis and molecular docking study of novel quinoxalin-2(1H)-ones as anti-tumor active agents with inhibition of tyrosine kinase receptor and studying their cyclooxygenase-2 activity” (Eur J Med Chem, 2014).

Turning to `CC(=O)N1CCN(c2c(/C=N/Nc3nc4ccccc4nc3O)c(C)nn2-c2ccccc2)CC1`, in experiment [1], the Activity was determined as 80%. Moreover, the pIC50 in experiment [2] was less than 4.30; in experiment [3], 4.96; in experiment [4], 4.74.
Take `Cc1nn(-c2ccccc2)c(N2CCNCC2)c1/C=N/Nc1nc2ccccc2nc1O`: the Activity in experiment [5] is 66%; in experiment [1], 20%. In addition, the pIC50 in experiment [2] was less than 4.30; in experiment [3], 4.42; in experiment [4], 4.79.
Take `Cc1nn(-c2ccccc2)c(N2CCN(S(=O)(=O)c3ccccc3[N+](=O)[O-])CC2)c1/C=N/Nc1nc2ccccc2nc1O`: the Activity is 37% in experiment [5] and 13% in experiment [1]. The pIC50 is 4.49 in experiment [3] and 4.84 in experiment [4].
Regarding `Cc1nn(-c2ccccc2)c(SCCO)c1/C=N/Nc1nc2ccccc2nc1O`, the values for the Activity in experiment [5] and in experiment [1] were 82% and 78%, respectively. The values for the pIC50 in experiment [3] and in experiment [4] were 4.63 and 4.95, respectively.
On to `Cc1nn(-c2ccccc2)c(OC2CCCC2)c1/C=N/Nc1nc2ccccc2nc1O`, for which the Activity in experiment [5] turned out to be 16.5%; in experiment [1] it was 40%. Further, the results for the pIC50 in experiment [2], in experiment [3] and in experiment [4] were less than 4.30, 4.44 and 4.50, respectively.
For the compound `Cc1nn(-c2ccccc2)c(Cl)c1/C=N/Nc1nc2ccccc2[nH]c1=O`, the Activity amounted to 34% in experiment [5] and 79% in experiment [1]. Besides, the pIC50 is less than 4.30 in experiment [2], 4.71 in experiment [3] and 4.60 in experiment [4].
Consider `Cc1nn(-c2ccccc2)c(N2CCOCC2)c1/C=N/Nc1nc2ccccc2nc1O`, for which the values for the Activity in experiment [5] and in experiment [1] were 85% and 84%, respectively. In addition, the pIC50 in experiment [2] is less than 4.30; in experiment [3] it was 4.96; in experiment [4], 5.03.
Regarding `Cc1nn(-c2ccccc2)c(SCC(=O)O)c1/C=N/Nc1nc2ccccc2nc1O`, the values for the Activity in experiment [5] and in experiment [1] were 4% and 22%, respectively. Also, the pIC50 in experiment [3] was 4.39; in experiment [4], 4.47.
The corresponding values for `Cc1nn(-c2ccc([N+](=O)[O-])cc2)c(Cl)c1/C=N/Nc1nc2ccccc2[nH]c1=O` are 40%, 39%, 4.47 and 4.68.
For the compound `Cc1nn(-c2ccccc2)c(N(C)C)c1/C=N/Nc1nc2ccccc2nc1O`, the Activity in experiment [5] turned out to be 62%; in experiment [1] it was 73%. The figures for the pIC50 in experiment [2], in experiment [3] and in experiment [4] were less than 4.30, 4.50 and 4.74, respectively.
As for `Cc1nn(-c2ccccc2)c(N2CCN(S(=O)(=O)c3ccccc3)CC2)c1/C=N/Nc1nc2ccccc2nc1O`, the values for the Activity in experiment [5] and in experiment [1] were 12% and 19%, respectively. The pIC50 in experiment [3] is 4.55; in experiment [4], 4.58.
Regarding `Cc1nn(-c2ccccc2)c(N2CCCCC2)c1/C=N/Nc1nc2ccccc2nc1O`, the Activity in experiment [5] turned out to be 74%; in experiment [1] it was 75%. In addition, the pIC50 in experiment [2] is less than 4.30; in experiment [3], 4.74; in experiment [4] it was 4.89.
On the same counts, the results for `Cc1nn(-c2ccccc2)c(N2CCN(C)CC2)c1/C=N/Nc1nc2ccccc2nc1O` are 83%, 83%, less than 4.30, 4.94 and 5.00.

As a reminder, the pIC50 is the IC50 on a negative log10 scale, so that one unit is a factor of ten.
